In brackets after ≈: the same amount, converted by molar mass. Blank lines part the entries; values can stand above or below the compound they belong to.
Experiments:
[1] = In vitro inhibitory activity against Pneumococci PenR (65); type: functional
Staphylococcus sp. [2] = assay: In vitro inhibitory activity against Staphylococci EryRc (13); type: functional
Streptococcus sp [3] = assay: In vitro inhibitory activity against Streptococci EryRi (98)
Mus musculus [4] = assay: In Vivo evaluation for its effective dose against Streptococcus pyogenes (02A1UC1); type: functional
Outline: (§1)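 Male Charles River CD1 mice, 20-22 g, 10 per dose group, infected intraperitoneally with 0.5 mL diluted overnight broth culture (physiological buffer or 5% hog mucine) at 10-100 times the minimal lethal dose. Compound suspended in carboxymethylcellulose, 0.5 mL given orally immediately and 4 h postinfection. Survival followed 8-10 days; ED50 (unitary dose protecting 50% from death) by Litchfield-Wilcoxon probit method.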

Mus musculus [5] = assay: In Vivo evaluation for its effective dose against Streptococcus pneumoniae (030RO1 EryRi); type: functional; outline: as §1
Streptococcus pneumoniae [6] = assay: In vitro inhibitory activity against Streptococcus pneumoniae (EryRi 030SJ5i); type: functional
Outline: (§2)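 Two-fold agar dilution on Mueller-Hinton agar (pH 7.4). Inoculum from overnight plate cultures suspended in Mueller-Hinton broth, adjusted to 10^9 CFU/mL, diluted 1:200 and spotted by multipoint inoculator at about 10^4 CFU/spot. Plates incubated 37 °C for 20 h. MIC taken as lowest concentration with no visible growth.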

Mus musculus [7] = assay: In Vivo evaluation for its effective dose against Streptococcus pneumoniae (032UC1); type: functional; outline: as §1
Staphylococcus aureus [8] = assay: In vitro inhibitory activity against Staphylococcus aureus (011UC4); type: functional; outline: as §2
Mus musculus [9] = assay: In Vivo evaluation for its effective dose against Staphylococcus aureus (011GO25 EryRi.; type: functional; outline: as §1
Enterococcus = assay: In vitro inhibitory activity against enterococci EryRi (19); type: functional
[10] = In vitro inhibitory activity against Pneumococci EryRc (34); type: functional
Haemophilus [11] = assay: In vitro inhibitory activity against Haemophilus AmpR (37); type: functional
Mus musculus [12] = assay: In Vivo evaluation for its effective dose against Streptococcus pneumoniae (030SJ6 EryRc); type: functional; outline: as §1
Streptococcus pneumoniae [13] = assay: In vitro inhibitory activity against Streptococcus pneumoniae (032UC1); type: functional; outline: as §2
Streptococcus pneumoniae [14] = assay: In vitro inhibitory activity against Streptococcus pneumoniae (EryRc 030SJ1); type: functional; outline: as §2
Mus musculus [15] = assay: In Vivo evaluation for its effective dose against Streptococcus pneumoniae (030SJ1 EryRc); type: functional; outline: as §1
Haemophilus influenzae [16] = assay: In vitro inhibitory activity against Haemophilus influenzae (351CB12); type: functional; outline: as §2
Haemophilus influenzae [17] = assay: In vitro inhibitory activity against Haemophilus influenzae (351HT3); type: functional; outline: as §2
Mus musculus [18] = assay: In Vivo evaluation for its effective dose against Haemophilus influenzae (351TO19 AmpR beta (-)); type: functional; outline: as §1
Mus musculus [19] = assay: In Vivo evaluation for its effective dose against Haemophilus influenzae (351RD7 AmpR beta (+)); type: functional; outline: as §1
[20] = tested on: Staphylococcus epidermidis; assay: In vitro inhibitory activity against Staphylococcus epidermidis (EryRi 012GO11i); type: functional; outline: as §2
Staphylococcus sp. [21] = assay: In vitro inhibitory activity against Staphylococci EryRi (65); type: functional
Mus musculus [22] = assay: In Vivo evaluation for its effective dose against Streptococcus pneumoniae (030Cr29 EryRc); type: functional; outline: as §1
Streptococcus sp [23] = assay: In vitro inhibitory activity against Streptococci EryRi (98); remark: listed apart in the source
Staphylococcus aureus [24] = assay: In vitro inhibitory activity against Staphylococcus aureus (EryRc 011CB20); type: functional; outline: as §2
Escherichia coli = assay: In vitro inhibitory activity against Escherichia coli (250 UC5); type: functional; outline: as §2
Streptococcus pyogenes [25] = assay: In vitro inhibitory activity against Streptococcus pyogenes (02A1UC1); type: functional; outline: as §2
Mus musculus [26] = assay: In Vivo evaluation for its effective dose against Streptococcus pneumoniae (030MV2 EryRc); type: functional; outline: as §1
Staphylococcus aureus [27] = assay: In vitro inhibitory activity against Staphylococcus aureus (EryRi 011GO25i); type: functional; outline: as §2
Mus musculus [28] = assay: In Vivo evaluation for its effective dose against Haemophilus influenzae (351GR1); type: functional; outline: as §1
Haemophilus [29] = assay: In vitro inhibitory activity against Haemophilus AmpS (43); type: functional
Streptococcus sp [30] = assay: In vitro inhibitory activity against Streptococci EryR (27)
Streptococcus sp [31] = assay: as above; remark: listed apart in the source
Mus musculus [32] = assay: In Vivo evaluation for its effective dose against Staphylococcus aureus (011UC4).; type: functional; outline: as §1
Streptococcus pyogenes [33] = assay: In vitro inhibitory activity against Streptococcus pyogenes (02A1UC1)

Structure (SMILES): CC[C@H]1OC(=O)[C@H](C)[C@@H](O[C@H]2C[C@@](C)(OC)[C@@H](O)[C@H](C)O2)[C@H](C)[C@@H](O[C@@H]2O[C@H](C)C[C@H](N(C)C)[C@H]2O)[C@](C)(OC)C[C@@H](C)C(=O)[C@H](C)[C@@H](O)[C@]1(C)O [CLARITHROMYCIN]
MIC50 [1]: 0.3 µg/mL (≈ 0.401 µM) | MIC90 [1]: 40 µg/mL (≈ 53.5 µM) | MIC50 (Staphylococcus sp. [2]): 40 µg/mL (≈ 53.5 µM) | MIC90 (Staphylococcus sp. [2]): 40 µg/mL (≈ 53.5 µM) | MIC50 (Streptococcus sp [3]): 40 µg/mL (≈ 53.5 µM) | ED50 (Mus musculus [4]): 16 mg/kg | ED50 (Mus musculus [5]): > 100 mg/kg | MIC (Streptococcus pneumoniae [6]): 40 µg/mL (≈ 53.5 µM) | ED50 (Mus musculus [7]): > 50 mg/kg | MIC (Staphylococcus aureus [8]): 0.3 µg/mL (≈ 0.401 µM) | ED50 (Mus musculus [9]): > 100 mg/kg | MIC50 (Enterococcus): 1.2 µg/mL (≈ 1.6 µM) | MIC90 (Enterococcus): 10 µg/mL (≈ 13.4 µM) | MIC50 [10]: 40 µg/mL (≈ 53.5 µM) | MIC90 [10]: 40 µg/mL (≈ 53.5 µM) | MIC50 (Haemophilus [11]): 2.5 µg/mL (≈ 3.34 µM) | MIC90 (Haemophilus [11]): 10 µg/mL (≈ 13.4 µM) | ED50 (Mus musculus [12]): > 100 mg/kg | MIC (Streptococcus pneumoniae [13]): 0.04 µg/mL (≈ 0.0535 µM) | MIC (Streptococcus pneumoniae [14]): 40 µg/mL (≈ 53.5 µM) | ED50 (Mus musculus [15]): > 100 mg/kg | MIC (Haemophilus influenzae [16]): 2.5 µg/mL (≈ 3.34 µM) | MIC (Haemophilus influenzae [17]): 2.5 µg/mL (≈ 3.34 µM) | ED50 (Mus musculus [18]): 600 mg/kg | ED50 (Mus musculus [19]): 109 mg/kg | MIC [20]: 40 µg/mL (≈ 53.5 µM) | MIC50 (Staphylococcus sp. [21]): 40 µg/mL (≈ 53.5 µM) | MIC90 (Staphylococcus sp. [21]): 40 µg/mL (≈ 53.5 µM) | ED50 (Mus musculus [22]): > 100 mg/kg | MIC90 (Streptococcus sp [23]): 40 µg/mL (≈ 53.5 µM) | MIC (Staphylococcus aureus [24]): 40 µg/mL (≈ 53.5 µM) | MIC (Escherichia coli): 40 µg/mL (≈ 53.5 µM) | MIC (Streptococcus pyogenes [25]): 0.08 µg/mL (≈ 0.107 µM) | ED50 (Mus musculus [26]): > 100 mg/kg | MIC (Staphylococcus aureus [27]): 40 µg/mL (≈ 53.5 µM) | ED50 (Mus musculus [28]): 346 mg/kg | MIC50 (Haemophilus [29]): 1.2 µg/mL (≈ 1.6 µM) | MIC90 (Haemophilus [29]): 5 µg/mL (≈ 6.68 µM) | MIC50 (Streptococcus sp [30]): 1.2 µg/mL (≈ 1.6 µM) | MIC90 (Streptococcus sp [31]): 40 µg/mL (≈ 53.5 µM) | ED50 (Mus musculus [32]): 12.6 mg/kg

MIC (Streptococcus pneumoniae [6]): 0.02 µg/mL (≈ 0.0251 µM) | MIC (Staphylococcus aureus [8]): 0.02 µg/mL (≈ 0.0251 µM) | MIC (Streptococcus pneumoniae [13]): 0.02 µg/mL (≈ 0.0251 µM) | MIC (Streptococcus pneumoniae [14]): 0.15 µg/mL (≈ 0.188 µM) | MIC (Haemophilus influenzae [16]): 0.6 µg/mL (≈ 0.753 µM) | MIC (Haemophilus influenzae [17]): 0.6 µg/mL (≈ 0.753 µM) | MIC (Streptococcus pyogenes [33]): 0.02 µg/mL (≈ 0.0251 µM) | MIC [20]: 0.04 µg/mL (≈ 0.0502 µM) | MIC (Staphylococcus aureus [24]): 40 µg/mL (≈ 50.2 µM) | MIC (Escherichia coli): 40 µg/mL (≈ 50.2 µM) | MIC (Staphylococcus aureus [27]): 0.08 µg/mL (≈ 0.1 µM)
Structure (SMILES): CC[C@H]1OC(=O)[C@H](C)C(=O)[C@H](C)[C@@H](O[C@@H]2O[C@H](C)C[C@H](N(C)C)[C@H]2O)[C@](C)(OC)C[C@@H](C)C(=O)[C@H](C)[C@H]2N(NCCCc3ccnc4ccccc34)C(=O)O[C@]12C
ED50 (Mus musculus [4]): 16 mg/kg | ED50 (Mus musculus [5]): 30 mg/kg | ED50 (Mus musculus [7]): 15.8 mg/kg | ED50 (Mus musculus [9]): 13 mg/kg | ED50 (Mus musculus [12]): 17 mg/kg | ED50 (Mus musculus [15]): 42 mg/kg | ED50 (Mus musculus [18]): 410 mg/kg | ED50 (Mus musculus [19]): 116 mg/kg | ED50 (Mus musculus [22]): 15 mg/kg | ED50 (Mus musculus [26]): 19 mg/kg | ED50 (Mus musculus [28]): 142 mg/kg | ED50 (Mus musculus [32]): 20 mg/kg
